This excerpt belongs to a sample that is enriched for hits.
H69AR inhibit = proliferation blockers of H69AR lung cancer cells, primary screen, cell-based, human, 86K library; H69AR lung tumor viability, ATP luminescence, 72 h; hits give low values; viability, % at 10 µM; 85,000 compounds, 6% hits; AID 598, 2007;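 active = viability at or below 40%; inactive = viability above 40%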;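 also: multidrug resistant small cell line overexpressing MRP-1 efflux transporter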
HUVEC prolif 384 = inhibitors of HUVEC proliferation, primary screen, cell-based, 384-well | viability, % at 10 µM (by protocol) | 86,000 compounds, 1.1% hits | CellTiter-Glo luminescence, 72 h; hits give low values | AID 648, 2007;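 active = viability at or below 30%; inactive = viability above 30%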
Fibroblast inh = antiproliferative effect on LL 47 fibroblasts – human, LL 47 cells, CellTiter-Glo luminescence, primary screen; LL 47 human lung fibroblast viability, ATP luminescence; hits give low values; AID 719, 2007; 85,000 compounds, 1.1% hits; viability, % at 10 µM;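 active = viability at or below 50% in the single dose screen; inactive = viability above 50%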;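 also: compound exposure lasted 72 h before the ATP readout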
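Signal: luminescent ATP detection, CellTiter-Glo; assay system: LL 47 human lung fibroblasts; input: 1,150 cells/well; incubation: overnight cell rest, 72 h compound treatment at 37 °C; measure: % viability versus median cells-only luminescence; medium: IMEM growth medium with 15% fetal bovine serum; dosing: compound addition at 0.1% DMSO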
HCT116 bCat-KO = primary screen for growth suppressors in beta-catenin knockout HCT116 cells (colon tumor, human). HCT116 beta-catenin knockout viability, CellTiter-Glo, 60 h; hits give low values. viability, % at 10 µM. 140,000 compounds, 1.5% hits;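 active = viability at or under a set limit, the compound median less 4 SD, cut at about 6% in these data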
PTEN del growth = growth suppression of PTEN-null HCT116, primary screen, cell-based, CellTiter-Glo. HCT116 PTEN-null viability, 60 h; hits give low values. 140,000 compounds, 1.2% hits. viability, % at 10 µM;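 active = viability at or below a set limit, 4 SD under the median of all tested compounds, cut at about 3.7% in these data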;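 also: PTEN knockout HCT116 line with beta catenin targeted HCT116 as companion control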
Of the large screens only hits and unclear results are named; the others gave an inactive call.

COc1ccccc1/C=C/C=N/NC(=O)c1ccncc1	none (no result: H69AR inhibit, HUVEC prolif 384, Fibroblast inh)
COC(=O)c1ccc(COc2ccccc2/C=C(\C#N)C(=O)Nc2c(C)cc(C)cc2C)cc1	HCT116 bCat-KO 1.4, PTEN del growth 1.1 (no result: H69AR inhibit, HUVEC prolif 384, Fibroblast inh)
CC(C)(C)n1nnnc1C(c1cccnc1)N(Cc1ccccc1)Cc1cccs1 (stereo not drawn)	H69AR inhibit 6.6
Cc1cc(OCCCCCNCCO)cc(C)c1Cl	H69AR inhibit 37, PTEN del growth 3.6
Cc1c(Cl)cccc1NC(=S)NNc1ncc(C(F)(F)F)cc1Cl	H69AR inhibit 16
Cc1ccc(OCc2nnc(SCC(=O)c3ccccc3)n2Cc2ccco2)cc1	none (no result: H69AR inhibit, HUVEC prolif 384, Fibroblast inh)
CCOC(=O)Cc1csc(NC(=O)NC2(C(F)(F)F)Oc3ccc(Cl)cc3O2)n1 (stereo not drawn)	none (no result: H69AR inhibit, HUVEC prolif 384, Fibroblast inh)
CCNC(=S)N(Cc1cccs1)Cc1cc2cc(OCC)ccc2[nH]c1=O	none (no result: H69AR inhibit, HUVEC prolif 384, Fibroblast inh)
COc1ccccc1-n1cnc2cc(NC(=O)c3ccco3)ccc21	H69AR inhibit 22
Clc1ccc(OCc2nnc(SCCN3CCCCC3)n2Cc2ccco2)cc1	H69AR inhibit 14.9
COc1ccc(CNC(=O)COC(=O)C2CC3C=CC2C3)cc1 (stereo not drawn)	none (no result: H69AR inhibit, HUVEC prolif 384, Fibroblast inh)
CSc1nsc(/C=C/Nc2ccc(Cl)cc2)c1C#N	none (no result: H69AR inhibit, HUVEC prolif 384, Fibroblast inh)
Cc1ccc(N2C(=O)N(Cc3ccccc3C)c3ccccc3S2(=O)=O)cc1	none (no result: H69AR inhibit, HUVEC prolif 384, Fibroblast inh)
Clc1ccc(-c2csc(N3CCc4ccccc4C3)n2)cc1	none (no result: H69AR inhibit, HUVEC prolif 384, Fibroblast inh)
NC(=O)c1cc(Br)cc2c3c([nH]c12)CCCC3	H69AR inhibit 18
Cc1ccc(S(=O)(=O)N(CC(=O)O)Cc2ccccc2F)cc1	none
CC1CCN(c2nc(Cl)nc(Nc3ccc([N+](=O)[O-])cc3)n2)CC1	HCT116 bCat-KO 2.2 (no result: H69AR inhibit, HUVEC prolif 384, Fibroblast inh)
Cc1cc2ncn(C(=O)N3CCC(C)CC3)c2cc1C	HCT116 bCat-KO 0.6, PTEN del growth 0.7
N#CCSc1nc2ccccc2c2nc3ccccc3n12	HCT116 bCat-KO 5.8 (no result: H69AR inhibit, HUVEC prolif 384, Fibroblast inh)
C=C(C)COc1ccc(-c2n[nH]c(C)c2-c2ccc(OC)cc2)c(O)c1	H69AR inhibit 14, HUVEC prolif 384 11, Fibroblast inh 33, HCT116 bCat-KO 1.3, PTEN del growth 1.4
CCOC(=O)C1CCN(C(=O)CSc2nnc(-c3ccco3)n2-c2ccccc2)CC1	none
Clc1ccc(-c2csc(N3CCN(c4ccccc4)CC3)n2)cc1	H69AR inhibit 39.9
O=C(NCCC1=CCCCC1)C1CCN(C(=O)c2ccc(Cl)cc2)CC1	none (no result: H69AR inhibit, HUVEC prolif 384, Fibroblast inh)
COc1ccc(CCNC(=O)C2CCN(Cc3nc(-c4ccc(Cl)cc4)oc3C)CC2)cc1OC	none (no result: HCT116 bCat-KO, PTEN del growth)
Cc1oc(-c2ccccc2F)nc1CN1CCC(C(=O)NCc2ccco2)CC1	H69AR inhibit 38
Cc1nc(CC(=O)Nc2nc(C(C)(C)C)cs2)cs1	none
CCCCn1nc(C(=O)N[C@@H](CCSC)c2nc3ccccc3[nH]2)c2ccccc2c1=O	H69AR inhibit 36.1
Clc1ccc(OCCCNCc2ccccc2)c(Br)c1	HCT116 bCat-KO 1.2, PTEN del growth 1.7 (no result: H69AR inhibit, HUVEC prolif 384, Fibroblast inh)
Cc1ccnc(NC(=O)c2ccccc2NC(=O)C(C)(C)C)c1	H69AR inhibit 19.7 (no result: Fibroblast inh)
CN(C)CCCNC(=O)c1ccc(-c2nc(-c3ccc(Cl)cc3)cs2)cc1	HCT116 bCat-KO 1.3, PTEN del growth 1.5 (no result: H69AR inhibit, HUVEC prolif 384, Fibroblast inh)
Cc1cc(C)cc(NS(=O)(=O)c2ccc3c(c2)c(=O)n(C)c(=O)n3C)c1	Fibroblast inh 34
Cc1ccc(C(=O)Nc2ccc(Br)c(C(F)(F)F)c2)cc1	none (no result: H69AR inhibit, HUVEC prolif 384, Fibroblast inh)
CCc1cc2c(nc1CC)CCN(CC/C(C)=N/OC[C@H]1O[C@H](c3ccccc3)C=C[C@@H]1Oc1ccc(OC)cc1)C2	none (no result: H69AR inhibit, HUVEC prolif 384, Fibroblast inh)
Cc1ccc(O)c(/C=N/NC(=O)C2=NNC(c3ccccc3)(c3ccccc3)C2)c1	H69AR inhibit 37, HUVEC prolif 384 4.0, Fibroblast inh 12
CCC(=O)NC(c1cccs1)c1cc([N+](=O)[O-])c2cccnc2c1O (stereo not drawn)	HCT116 bCat-KO 3.0 (no result: H69AR inhibit, HUVEC prolif 384, Fibroblast inh)
O=C(CSc1nnc(CN2CCCCCC2=O)n1-c1ccccn1)NCC(F)(F)F	none
CC1CCCC(NC(=S)Nc2ccc(SC(F)F)cc2)C1C (stereo not drawn)	H69AR inhibit 9.1, Fibroblast inh 34
CC(=O)c1ccc(OC(C)C)c(CSc2nc(O)cc(=O)[nH]2)c1	none
COc1ccc(C2N(C(=O)CN3CCOCC3)CCN2S(=O)(=O)c2ccccc2)cc1 (stereo not drawn)	H69AR inhibit 22 (no result: Fibroblast inh)
CCN(CCNC(=O)C1CCN(Cc2nc(-c3cccc(Cl)c3)oc2C)CC1)c1ccccc1	H69AR inhibit 3.0, HUVEC prolif 384 5.4, Fibroblast inh 43, HCT116 bCat-KO 1.3, PTEN del growth 1.5
CN(C)c1cccc(C(=O)Nc2cccc(F)c2)c1	none
CCc1ccc2nc3nc(C)cc(C)c3c(N)c2c1	HCT116 bCat-KO 4.0, PTEN del growth 3.2 (no result: H69AR inhibit, HUVEC prolif 384, Fibroblast inh)
Cc1nc(NCc2ccco2)c2c(C)c(C)sc2n1	H69AR inhibit 33.7, HUVEC prolif 384 3.5, Fibroblast inh 26.9, HCT116 bCat-KO 1.7, PTEN del growth 2.2
COc1cc(/C=C2/C(=O)NN(c3ccc(Cl)cc3)C2=O)ccc1OC(=O)c1ccco1	none (no result: H69AR inhibit, HUVEC prolif 384, Fibroblast inh)
CCN1C(=O)/C(=C2/Sc3ccc(OC)cc3N2C)SC1=Nc1ccc(C(C)=O)cc1	none (no result: HCT116 bCat-KO, PTEN del growth)
O=C(NCc1ccco1)Nc1ccc2nsnc2c1	H69AR inhibit 31
COc1ccc(C(CC(=O)NCc2ccco2)c2ccc(F)cc2)cc1 (stereo not drawn)	none
CC(=O)n1nc(-c2ccccc2)nc1NCc1ccc(F)cc1	none
CCOc1cc(/C=C2/C(=N)N3C=CSC3=NC2=O)ccc1OCCCOc1ccccc1C	H69AR inhibit 6.5, HUVEC prolif 384 18, Fibroblast inh 32
O=C(c1cccs1)n1cc(C(=S)N2CCOCC2)c2ccccc21	none
Cc1cc(C)nc(N2CCN(c3nnnn3-c3ccccc3)CC2)n1	none
COc1ccc2nc(NC(=O)c3ccoc3C)sc2c1	H69AR inhibit 22.8
COCc1[nH]nc2c1C(c1ccc(OC)c(OC)c1)C(C#N)=C(N)O2 (stereo not drawn)	none
Cc1oc(-c2cccc(Cl)c2)nc1CN1CCC(C(=O)NCc2cccnc2)CC1	none
COc1ccc(NC(=O)C23CC4CC(C2)CC(n2cnc(Br)n2)(C4)C3)c(OC)c1	none (no result: H69AR inhibit, HUVEC prolif 384, Fibroblast inh)
COc1ccc(NC(=O)CC(c2ccc(F)cc2)c2ccc(OC(C)C)cc2)cc1 (stereo not drawn)	none (no result: H69AR inhibit, HUVEC prolif 384, Fibroblast inh)
Oc1ccccc1CN1CCC(C(O)(c2ccccc2)c2ccccc2)CC1	none (no result: H69AR inhibit, HUVEC prolif 384, Fibroblast inh)
CCOC(=O)c1cnc(SCC(=O)Nc2ccc(N3CCOCC3)c(Cl)c2)nc1N	none
S=C(NC1CCCCC1)c1ccc2c(c1)OCO2	none
C=CCOC(=O)C1=C(C)NC(SCC(=O)Nc2ccc(C)c(Cl)c2)=C(C#N)C1c1ccco1 (stereo not drawn)	H69AR inhibit 7.0, Fibroblast inh 17, HCT116 bCat-KO 4.2
COc1ccc(/C=C(/NC(=O)c2ccccc2)c2nc3ccccc3[nH]2)cc1OC	none (no result: H69AR inhibit, HUVEC prolif 384, Fibroblast inh)
Oc1ccccc1-c1nc(NCCN2CCOCC2)c2ccccc2n1	H69AR inhibit 12
CS(=O)(=O)N(CC(=O)NCCSCc1cccc(Cl)c1)c1ccc2c(c1)OCO2	none
Cc1noc(C)c1COC(=O)CCc1nc2ccccc2s1	none
CCOc1ccc(NC(=O)c2ccc3c(c2)N(Cc2ccc(F)cc2)C(=O)CS3=O)cc1 (stereo not drawn)	none
CCCc1sc(N/N=C/c2ccccn2)nc1-c1ccc(Br)cc1	H69AR inhibit 11, HUVEC prolif 384 5.2, Fibroblast inh 29
Brc1ccccc1-c1nnc(COc2cccc3cccnc23)o1	H69AR inhibit 32
CCOC(=O)CNC(=O)C(=O)c1c(O)[nH]c2ccccc12	Fibroblast inh 48
